Assay results collected from several papers.
Compare with care: the assays were run in different laboratories.
Target: Serine/threonine-protein kinase PAK 2 (PAK2, Homo sapiens, UniProt Q13177)

| SMILES | effect on | method | tested at | remaining binding [%] |
| --- | --- | --- | --- | --- |
| O=C(c1ccc(Nc2ncc(Cl)c(-c3cc4ccccc4s3)n2)cc1)N1CCC(N2CCCC2)CC1 | binding | competition with immobilised ligand | 1 µM | 59 |
| CCS(=O)(=O)c1cc2cc(C[C@](O)(CC(C)(C)c3ccc(F)cc3C(N)=O)C(F)(F)F)[nH]c2cn1 | cell-free assay | competition with immobilised ligand | 1 µM | 86 |
| CN(CCCC(F)(F)F)c1nccc(-c2cnn3ncccc23)n1 | binding | – | 1 µM | 100 |
| O=C(N1CCS(=O)(=O)CC1)N1C[C@H](c2ccc(OC(F)(F)F)cc2)C[C@H](c2nc(C3CC3)no2)C1 | cell-free assay | competition with immobilised ligand | 1 µM | 90 |
| Cc1cnn2ncc(-c3ccnc(N(C)C)n3)c2c1 | binding | – | 1 µM | 96 |
| O=C(NCC1CCOCC1)c1n[nH]cc1NC(=O)c1c(F)cccc1F | binding | competition with immobilised ligand | 1 µM | 60 |
| O=C(c1ccc(Nc2ncc(Cl)c(-c3ccc(Cl)s3)n2)cc1)N1CCC(N2CCCC2)CC1 | binding | competition with immobilised ligand | 1 µM | 49 |
| Cc1c(C(=O)O)cc(-c2ccc(C3CCNCC3)cc2)c2ccc(-c3ccc(C(F)(F)F)cc3)cc12 | cell-free assay | competition with immobilised ligand | 1 µM | 100 |
| C[C@H]1CCN(c2nccc(-c3cnn4ncccc34)n2)C1 | binding | – | 1 µM | 59 |
| CN(C)CC#Cc1ccc(OCCCc2sc(N3CCc4cccc(C(=O)Nc5nc6ccccc6s5)c4C3)nc2C(=O)O)c(F)c1 | cell-free assay | competition with immobilised ligand | 1 µM | 93 |
| c1cncc(-c2cccc(Nc3nccc(NC4CCCCC4)n3)c2)c1 | binding | competition with immobilised ligand | 10 µM | 56 |
| N[C@H]1CCN(c2nccc(-c3cnn4ncccc34)n2)C1 | binding | – | 1 µM | 87 |
| COc1cnc(Nc2cccc(S(N)(=O)=O)c2)nc1N1CCN(c2ccccc2)C(=O)C1 | binding | competition with immobilised ligand | 1 µM | 83 |
| COc1ncc2cc3ccccc3nc2c1C#N | cell-free assay | competition with immobilised ligand | 5 µM | 85 |
| CCC(=O)N[C@H]1CC[C@@H](C(=O)N(C)c2ccc(-c3nc4ccccc4o3)cc2)C1 | cell-free assay | competition with immobilised ligand | 1 µM | 100 |
| CN(C)c1nccc(-c2cnc3ncccn23)n1 | binding | – | 1 µM | 100 |
